Laboratory results from publication PMC6407750 (Targeted Oncology, 2019).
Read-outs that look alike come from different tables or passages of the source.

Assays:
[1] = assay type: in vivo, human; details: for AUC(0-inf): AUC0–∞,obs; for Tmax: median [range]
Procedure, shortened: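 Sixteen advanced solid tumour patients were enrolled. Each received a single oral 200 mg tablet after an overnight fast, either with ~240 mL water or directly after a ~950 kcal high-fat breakfast eaten within 30 min. No food was given for 4 h. Order was randomized, with a 7-day washout. Plasma was sampled predose and 0.5–48 h and measured by LC–MS/MS (detection limit 1 nM). Parameters were derived by non-compartmental analysis, with adjusted geometric mean ratios and 90% CI.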

[2] = single dose, primarily Caucasian subjects, fasted state; cited from earlier work
[3] = assay type: in vivo, human; details: single 200 mg dose; for AUC(0-inf) / Cmax / half-life: human, plasma, oral, 200 mg; for AUC(0-inf): AUC0–∞,obs; for AUC(0-inf) / Cmax: adjusted geometric mean; for half-life: t½, geometric mean [coefficient of variation (%)]
Procedure, shortened: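 Sixteen advanced solid tumour patients, fasted overnight and for 4 h post-dose, received 200 mg as an intact tablet or as the uncrushed tablet shaken to full dispersion in 20 mL of sucralose 4 mg/mL, menthol 2 mg/mL and benzoic acid 1 mg/mL, undiluted. Order was randomized, with a 7-day washout. Plasma was sampled predose to 48 h by LC–MS/MS. Analysis was non-compartmental, with adjusted geometric mean ratios and 90% CI.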

[4] = administered with food compared to a fasted state; cited from earlier work
[5] = single 200 mg tablet, fed versus fasted

COc1cc(C(=O)NC2CCN(C)CC2)c(F)cc1Nc1ncc(C(F)(F)F)c(Oc2cccc3c2C(=O)N(C)C3)n1 [BI 853520]
t½ ([1]; fasted, single 200 mg tablet, geometric mean [coefficient of variation (%)], n=15): 18.0 (22.6) h | Cmax ([1]; fed, single 200 mg tablet, plasma, adjusted geometric mean): 1640 nM | Cmax ([1]; human, plasma, oral, 200 mg): 1870 nM | half-life ([1]; human, plasma, oral, 200 mg): 1080 min | AUC(0-inf) ([1]; human, plasma, oral, 200 mg, fasted, single 200 mg tablet, adjusted geometric mean): 39.9 µM·h | AUC(0-inf) ([1]; human, plasma, oral, 200 mg, fed, single 200 mg tablet, adjusted geometric mean): 39.2 µM·h | Tmax ([1]; human, plasma, oral, 200 mg, fasted, single 200 mg tablet, n=15): 3 h | Tmax ([1]; human, plasma, oral, 200 mg, fed (high-calorie meal), single 200 mg tablet, n=15): 4 h | tmax and t½ after a high-calorie meal compared with fasted patients ([1]; single 200 mg tablet): not different | AUC0-tz adjusted GMR (90% CI) [fed/fasted] [1, 5]: 92.46 (74.24–115.16) % | AUC0–∞,obs adjusted GMR (90% CI) [fed/fasted] [1, 5]: 98.17 (78.53–122.74) % | Cmax adjusted GMR (90% CI) [fed/fasted] [1, 5]: 87.34 (71.04–107.38) % | observed terminal half-life (t½) [2]: 19 h | AUC(0-inf) ([3]; liquid dispersion, fasted): 31.5 µM·h | AUC(0-inf) ([3]; tablet, fasted): 32 µM·h | Cmax ([3]; liquid dispersion, fasted): 1610 nM | Cmax ([3]; tablet, fasted): 1720 nM | half-life ([3]; liquid dispersion, fasted): 1100 min | half-life ([3]; tablet, fasted): 1170 min | AUC0-tz adjusted GMR (90% CI) [tablet/liquid] ([3]; fasted): 99.98 (92.28–108.33) % | AUC0–∞,obs adjusted GMR (90% CI) [tablet/liquid] ([3]; fasted): 101.65 (93.57–110.42) % | Cmax adjusted GMR (90% CI) [tablet/liquid] ([3]; fasted): 107.15 (98.79–116.22) % | tmax and t½, effect of dispersing in a liquid ([3]; liquid dispersion vs tablet): not affected

C[C@]12CC[C@H](O)CC1=CC[C@@H]1[C@@H]2CC[C@]2(C)C(c3cccnc3)=CC[C@@H]12 [abiraterone]
increase in the area under the plasma concentration–time curve (AUC) [4]: 1000%
